According to ChEMBL document CHEMBL2176992, “Synthesis and structure-activity relationship of (E)-phenoxyacrylic amide derivatives as hypoxia-inducible factor (HIF) 1α inhibitors” (J Med Chem, 2012):
Converted amounts (≈) assume the structure as drawn. The source made the active and inactive calls. The rule behind the calls is not given here.

Key:
HCT-116 [1] = assay: Cytotoxicity against human HCT116 cells assessed as cell viability after 48 hrs by SRB assay; format: cell-based; settings: hct-116, 48 h
How it was run: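 Cell viability of HCT116 by sulforhodamine B assay under the hypoxic reporter-assay conditions; mean of three experiments.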

[2] = target: T1, Hypoxia-inducible factor 1-alpha (Homo sapiens, UniProt Q16665); assay: Inhibition of HIF1alpha in human HCT116 cells under hypoxic condition after 16 hrs by dual luciferase reporter gene assay; format: cell-based; settings: hct-116
How it was run: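 HRE-luciferase reporter in HCT116 cells under hypoxia (1% O2, 94% N2, 5% CO2); luciferase read-out. IC50 from the mean of three experiments; LW6 positive control.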
Target sequence in this assay (Q16665 whole entry): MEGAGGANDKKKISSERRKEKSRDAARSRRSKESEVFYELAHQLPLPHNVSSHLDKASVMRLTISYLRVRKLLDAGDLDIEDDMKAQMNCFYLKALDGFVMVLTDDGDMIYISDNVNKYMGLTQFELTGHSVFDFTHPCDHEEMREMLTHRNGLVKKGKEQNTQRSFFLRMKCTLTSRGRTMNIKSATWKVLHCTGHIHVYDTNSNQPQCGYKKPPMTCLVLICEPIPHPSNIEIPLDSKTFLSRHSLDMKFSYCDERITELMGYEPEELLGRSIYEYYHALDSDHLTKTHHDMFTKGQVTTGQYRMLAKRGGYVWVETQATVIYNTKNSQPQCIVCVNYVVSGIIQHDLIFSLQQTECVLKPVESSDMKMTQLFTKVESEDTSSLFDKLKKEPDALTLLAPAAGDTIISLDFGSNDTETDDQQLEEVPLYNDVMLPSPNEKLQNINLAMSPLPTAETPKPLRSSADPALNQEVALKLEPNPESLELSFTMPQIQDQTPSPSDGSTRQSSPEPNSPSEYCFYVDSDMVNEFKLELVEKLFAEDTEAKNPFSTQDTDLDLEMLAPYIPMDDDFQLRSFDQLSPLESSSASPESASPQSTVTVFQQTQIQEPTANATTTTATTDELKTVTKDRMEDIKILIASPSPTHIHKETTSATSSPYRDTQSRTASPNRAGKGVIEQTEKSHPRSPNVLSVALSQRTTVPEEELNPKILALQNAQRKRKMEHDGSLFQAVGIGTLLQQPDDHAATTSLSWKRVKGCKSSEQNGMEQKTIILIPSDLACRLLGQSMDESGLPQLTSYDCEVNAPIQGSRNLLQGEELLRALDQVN

[3] = target: T1, Hypoxia-inducible factor 1-alpha; assay: Inhibition of HIF1alpha in human HCT116 cells under hypoxic condition at 0.4 uM after 12 hrs by dual luciferase reporter gene assay in absence of dipyridol; format: cell-based; settings: HCT-116
How it was run: (§1)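 Cells cotransfected with pGL3-HRE-luciferase and pRL-SV40, incubated 24 h, then 4 h hypoxia. Then treated with compound (17-AAG 0.4 μM; test 5 μM) with or without 200 μM dipyridol for 12 h under hypoxia. Firefly luciferase normalised to Renilla.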
Target sequence in this assay (Q16665 whole entry, looked up): as the sequence (Q16665 whole entry) above

[4] = target: T1, Hypoxia-inducible factor 1-alpha; assay: Inhibition of HIF1alpha in human HCT116 cells under hypoxic condition at 0.4 uM after 12 hrs by dual luciferase reporter gene assay in presence of dipyridol; format: cell-based; settings: HCT-116; how it was run: as §1
Target sequence in this assay (Q16665 whole entry, looked up): as the sequence (Q16665 whole entry) above

HCT-116 [5] = assay: Antimigratory activity against human HCT116 cells assessed as inhibition of cell migration after 24 hrs by wound healing assay; format: functional, cell-based
How it was run: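 Scratch-wound migration of HCT116 cells formed with culture inserts; cells treated with compound or SU11248 and wound closure observed over 24 h.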

HUVEC [6] = assay: Cytotoxicity against HUVECs assessed as growth inhibition at 0.5 to 2 uM after 48 hrs by SRB assay; format: cell-based; settings: human
How it was run: (§2)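 HUVEC growth inhibition measured by sulforhodamine B assay, run in parallel with the Matrigel tube-formation incubation (compound or SU11248).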

HUVEC [7] = assay: Antiangiogenic activity in HUVECs under hypoxic condition assessed as inhibition of tube formation at 2 uM after 18 hrs; format: functional, cell-based; settings: Homo sapiens
How it was run: (§3)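 HUVECs seeded on wells coated with ice-cold Matrigel, incubated with compound under 1% O2 for 18 h. Tubule branches photographed; SU11248 as VEGFR-inhibitor positive control.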

[8] = target: T1, Hypoxia-inducible factor 1-alpha; assay: Inhibition of HIF1alpha in human HCT116 cells under hypoxic condition assessed as decrease in MMP9 mRNA expression by RT-PCR analysis; format: cell-based; settings: HCT-116
How it was run: (§4)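 HCT116 cells were treated under hypoxia (1% O2, 94% N2, 5% CO2), and the 2 μM test level was named. mRNA of HIF-1α and its targets (VEGF, EPO, MMP-9) was measured by RT-PCR.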
Target sequence in this assay (Q16665 whole entry, looked up): as the sequence (Q16665 whole entry) above

[9] = target: T1, Hypoxia-inducible factor 1-alpha; assay: Inhibition of HIF1alpha in human HCT116 cells under hypoxic condition assessed as decrease in EPO mRNA expression by RT-PCR analysis; format: cell-based; settings: HCT-116; how it was run: as §4
Target sequence in this assay (Q16665 whole entry, looked up): as the sequence (Q16665 whole entry) above

[10] = target: T1, Hypoxia-inducible factor 1-alpha; assay: Inhibition of HIF1alpha in human HCT116 cells under hypoxic condition assessed as decrease in VEGF mRNA expression by RT-PCR analysis; format: cell-based; settings: HCT-116; how it was run: as §4
Target sequence in this assay (Q16665 whole entry, looked up): as the sequence (Q16665 whole entry) above

[11] = target: T1, Hypoxia-inducible factor 1-alpha; assay: Inhibition of HIF1alpha in human HCT116 cells under normoxic condition assessed as increase in VHL expression at 2 to 5 uM by dual luciferase reporter gene assay; format: cell-based; settings: HCT-116
Target sequence in this assay (Q16665 whole entry, looked up): as the sequence (Q16665 whole entry) above

[12] = target: T1, Hypoxia-inducible factor 1-alpha; assay: Inhibition of HIF1alpha in human HCT116 cells under hypoxic condition assessed as increase in VHL expression at 2 to 5 uM by dual luciferase reporter gene assay; format: cell-based; settings: HCT-116
How it was run: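 HCT116 cells were exposed to 0, 2 or 5 μM compound under hypoxia (1% O2, 94% N2, 5% CO2). They were lysed in RIPA buffer, and total lysates were examined for VHL expression.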

[13] = target: T1, Hypoxia-inducible factor 1-alpha; assay: Inhibition of HIF1alpha in human HCT116 cells under hypoxic condition at 5 uM after 12 hrs by dual luciferase reporter gene assay in absence of dipyridol; format: cell-based; settings: HCT-116
How it was run: (§5)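 HCT116 cells were cotransfected with pGL3-HRE-luciferase and pRL-SV40 and incubated 24 h. They were then held under hypoxia 4 h and treated with 5 μM compound for 12 h under hypoxia, with 200 μM dipyridol added where stated. Firefly luciferase was read against Renilla.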

[14] = target: T1, Hypoxia-inducible factor 1-alpha; assay: Inhibition of HIF1alpha in human HCT116 cells under hypoxic condition at 5 uM after 12 hrs by dual luciferase reporter gene assay in presence of dipyridol; format: cell-based; settings: HCT-116; how it was run: as §5
PC-3 = assay: Inhibition of HIF1alpha expression in human PC3 cells under hypoxic condition assessed as decrease in protein accumulation by Western blot analysis; format: functional, cell-based
How it was run: (§6)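 Cells held under hypoxia (1% O2, 94% N2, 5% CO2) with compound at various concentrations; HIF-1α protein in lysates detected by Western blot. LW6 as control; HIF-1β also probed.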

HeLa = assay: Inhibition of HIF1alpha expression in human HeLa cells under hypoxic condition assessed as decrease in protein accumulation by Western blot analysis; format: functional, cell-based; how it was run: as §6
A549 = assay: Inhibition of HIF1alpha expression in human A549 cells under hypoxic condition assessed as decrease in protein accumulation by Western blot analysis; format: functional, cell-based; how it was run: as §6
LoVo = assay: Inhibition of HIF1alpha expression in human LoVo cells under hypoxic condition assessed as decrease in protein accumulation by Western blot analysis; format: functional, cell-based; how it was run: as §6
HCT-116 [15] = assay: Inhibition of HIF1beta expression in human HCT116 cells under hypoxic condition assessed as protein accumulation at 0.05 to 30 uM by Western blot analysis; format: functional, cell-based
How it was run: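 HCT116 cells under hypoxia treated with compound at various concentrations; HIF-1β protein level in lysates assessed by Western blot alongside HIF-1α.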

HCT-116 [16] = assay: Inhibition of HIF1alpha expression in human HCT116 cells under hypoxic condition assessed as decrease in protein accumulation by Western blot analysis; format: functional, cell-based; how it was run: as §6
[17] = Kinetic solubility of the compound in water at pH 7.4 by nephlometry; format: physicochemical; settings: read-out: Kinetic_solubility
How it was run: (§7)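 Kinetic aqueous solubility determined by nephelometry at pH 2, 7.4 and 9; values are the mean of three experiments.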

[18] = Kinetic solubility of the compound in water at pH 9 by nephlometry; format: physicochemical; settings: read-out: Kinetic_solubility; how it was run: as §7
[19] = Kinetic solubility of the compound in water at pH 2 by nephlometry; format: physicochemical; settings: read-out: Kinetic_solubility; how it was run: as §7
HUVEC [20] = assay: Cytotoxicity against HUVECs assessed as growth inhibition at 1 to 5 uM after 48 hrs by SRB assay; format: cell-based; settings: human; how it was run: as §2
HUVEC [21] = assay: Antiangiogenic activity in HUVECs under hypoxic condition assessed as inhibition of tube formation at 2 to 5 uM after 18 hrs; format: functional, cell-based; settings: Homo sapiens; how it was run: as §3
HCT-116 [22] = assay: Downregulation of HIF1alpha mRNA expression in human HCT116 cells under hypoxic condition at 2 to 10 uM by RT-PCR analysis; format: functional, cell-based
How it was run: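 mRNA of HIF-1α and target genes measured by RT-PCR in compound-treated cells.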

IC50 [2] | SMILES | Activity (HCT-116 [1]) | other results
> 20000 nM | O=C(/C=C/Oc1ccc(C23CC4CC(CC(C4)C2)C3)cc1)Nc1cccc(C(=O)O)c1 | > 20 µM | –
– | C=CCNC1=C2C[C@@H](C)C[C@H](OC)[C@H](O)[C@@H](C)/C=C(\C)[C@H](OC(N)=O)[C@@H](OC)/C=C\C=C(/C)C(=O)NC(=CC1=O)C2=O | – | inhibition [3]: Active; inhibition [4]: Active
1180 nM | CS(=O)(=O)c1cccc(NC(=O)/C=C/Oc2ccc(C34CC5CC(CC(C5)C3)C4)cc2)c1 | > 20 µM | –
– | CCN(CC)CCNC(=O)c1c(C)[nH]c(/C=C2\C(=O)Nc3ccc(F)cc32)c1C [SUNITINIB] | – | inhibition (HCT-116 [5]): Active; Activity (HUVEC [6]): Non-toxic; inhibition (HUVEC [7]): Active
> 20000 nM | COC(=O)c1cc(NC(=O)/C=C/Oc2ccc(C34CC5CC(CC(C5)C3)C4)cc2)ccc1O | > 20 µM | –
> 20000 nM | NC(=O)c1cccc(NC(=O)/C=C/Oc2ccc(C34CC5CC(CC(C5)C3)C4)cc2)c1 | > 20 µM | –
1070 nM | O=C(/C=C/Oc1ccc(C23CC4CC(CC(C4)C2)C3)cc1)Nc1cccc(C(=O)NCCN2CCOCC2)c1 | > 20 µM | –
4120 nM | COC(=O)c1cccc(NC(=O)/C=C/Oc2ccc(C34CC5CC(CC(C5)C3)C4)cc2C)c1 | > 20 µM | –
820 nM | CCOC(=O)c1cccc(NC(=O)/C=C/Oc2ccc(C34CC5CC(CC(C5)C3)C4)cc2)c1 | > 20 µM | –
1040 nM | COC(=O)c1cccc(NC(=O)/C=C/Oc2ccc(C(C)(C)CC(C)(C)C)cc2)c1 | > 20 µM | –
2540 nM | COC(=O)c1cccc(NC(=O)CCOc2ccc(C34CC5CC(CC(C5)C3)C4)cc2)c1 | > 20 µM | –
120 nM | O=C(/C=C/Oc1ccc(C23CC4CC(CC(C4)C2)C3)cc1)Nc1cccc(C(=O)OCCN2CCOCC2)c1 | > 20 µM | inhibition [8]: Dose-dependent effect; inhibition [9]: Dose-dependent effect; inhibition [10]: Dose-dependent effect; inhibition [11]: Active; inhibition [12]: Active; inhibition [13]: Active; inhibition [14]: inactive; inhibition (PC-3): Dose-dependent effect; inhibition (HeLa): Dose-dependent effect; inhibition (A549): Dose-dependent effect; inhibition (LoVo): Dose-dependent effect; inhibition (HCT-116 [15]): inactive; inhibition (HCT-116 [16]): Dose-dependent effect; solubility kinetic [17]: 113 µM (≈ 60 µg/mL); solubility kinetic [18]: 61.3 µM (≈ 32.5 µg/mL); solubility kinetic [19]: 45.1 µM (≈ 23.9 µg/mL); inhibition (HCT-116 [5]): Active; Activity (HUVEC [20]): Non-toxic; inhibition (HUVEC [21]): Active; Activity (HCT-116 [22]): inactive
1350 nM | O=C(/C=C/Oc1ccc(C23CC4CC(CC(C4)C2)C3)cc1)Nc1cccc(C(=O)OCCN2CCCC2)c1 | > 20 µM | –
2440 nM | COC(=O)c1ccc(O)c(NC(=O)COc2ccc(C34CC5CC(CC(C5)C3)C4)cc2)c1 | > 20 µM | solubility kinetic [17]: 6.85 µM (≈ 2.98 µg/mL); solubility kinetic [18]: 44.9 µM (≈ 19.6 µg/mL); solubility kinetic [19]: 68.2 µM (≈ 29.7 µg/mL)
1850 nM | O=C(/C=C/Oc1ccc(C23CC4CC(CC(C4)C2)C3)cc1)Nc1cccc(C(=O)NCCCn2ccnc2)c1 | > 20 µM | –
> 20000 nM | CC(C)NC(=O)c1cccc(NC(=O)/C=C/Oc2ccc(C34CC5CC(CC(C5)C3)C4)cc2)c1 | > 20 µM | –
> 20000 nM | O=C(/C=C/Oc1ccc(C23CC4CC(CC(C4)C2)C3)cc1)Nc1cccc(C(=O)NCc2ccco2)c1 | > 20 µM | –
– | COC(=O)c1cccc(NC(=O)/C=C/Oc2ccc(C34CC5CC(CC(C5)C3)C4)cc2)c1 | > 20 µM | solubility kinetic [17]: 6.56 µM (≈ 2.83 µg/mL); solubility kinetic [18]: 12.2 µM (≈ 5.27 µg/mL); solubility kinetic [19]: 4.25 µM (≈ 1.83 µg/mL)
15800 nM | COC(=O)c1cccc(NC(=O)CCCOc2ccc(C34CC5CC(CC(C5)C3)C4)cc2)c1 | > 20 µM | –
6030 nM | COC(=O)c1cccc(NC(=O)/C=C/Oc2ccc(C(C)(C)C)cc2)c1 | > 20 µM | –
5030 nM | COC(=O)c1cccc(NC(=O)COc2ccc(C34CC5CC(CC(C5)C3)C4)cc2)c1 | > 20 µM | –
1840 nM | COCCOC(=O)c1cccc(NC(=O)/C=C/Oc2ccc(C34CC5CC(CC(C5)C3)C4)cc2)c1 | > 20 µM | –
2380 nM | NS(=O)(=O)c1cccc(NC(=O)/C=C/Oc2ccc(C34CC5CC(CC(C5)C3)C4)cc2)c1 | > 20 µM | –
2620 nM | CN(C)CCOC(=O)c1cccc(NC(=O)/C=C/Oc2ccc(C34CC5CC(CC(C5)C3)C4)cc2)c1 | > 20 µM | –
1340 nM | O=C(/C=C/Oc1ccc(C23CC4CC(CC(C4)C2)C3)cc1)Nc1cccc(C(=O)NCCc2ccncc2)c1 | > 20 µM | –
2170 nM | COC(=O)c1ccc(NC(=O)/C=C/Oc2ccc(C34CC5CC(CC(C5)C3)C4)cc2)cc1 | > 20 µM | –
